Experimental data from ChEMBL document CHEMBL1155469, “Peptide nucleic acids conjugated to short basic peptides show improved pharmacokinetics and antisense activity in adipose tissue” (J Med Chem, 2010).
Calls of active or inactive are those of the source. No cut-off for these calls is given here.

Assays:
BCL1 = assay: Inhibition of PTEN expression in mouse BCL1 cells after 62 hrs by Western blotting; assay type: functional, cell-based; conditions: BCL1, 62 h
Summary of the method: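 BCL1 cells were grown in DMEM with 10% FBS at 37 °C, 5% CO2. Compound was delivered to 2×10^6 cells by electroporation (200 V, 1000 uF, 13 ohms), and cells were harvested 62 h later. Western blot of RIPA lysates used rabbit anti-PTEN and anti-CD40 (1:1000) with HRP secondary and ECL detection. PTEN was normalized to CD40. n=3, mean ± SD.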

Mus musculus [1] = assay: Toxicity in Balb/C mouse assessed as change in body weight at 40 mg/kg, ip administered thrice a week for 2 weeks measured 48 hrs after last dose; assay type: organism-based; set-up: dose 40 mg/kg, route intraperitoneal; conditions: in vivo
Summary of the method: (§1)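 Male Balb/c mice, 6–8 wk, n=4/group, received compound i.p. in PBS (10 ul/g) 3x/wk for 2 wk. Body weight was monitored throughout. At 48 h after the last dose, mice were anesthetized with isoflurane and bled by cardiac puncture. Serum AST, ALT, BUN, bilirubin, glucose and triglycerides were compared with the saline group. ALT rise below 2x normal was counted as absent.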

Mus musculus [2] = assay: Toxicity in Balb/C mouse assessed as change in serum AST levels at 40 mg/kg, ip administered thrice a week for 2 weeks measured 48 hrs after last dose; assay type: organism-based; set-up: dose 40 mg/kg, route intraperitoneal; conditions: in vivo; summary of the method: as §1
Mus musculus [3] = assay: Toxicity in Balb/C mouse assessed as change in serum ALT levels at 40 mg/kg, ip administered thrice a week for 2 weeks measured 48 hrs after last dose; assay type: organism-based; set-up: dose 40 mg/kg, route intraperitoneal; conditions: in vivo; summary of the method: as §1
Mus musculus [4] = assay: Toxicity in Balb/C mouse assessed as change in blood urea nitrogen levels at 40 mg/kg, ip administered thrice a week for 2 weeks measured 48 hrs after last dose; assay type: organism-based; set-up: dose 40 mg/kg, route intraperitoneal; conditions: in vivo; summary of the method: as §1
Mus musculus [5] = assay: Toxicity in Balb/C mouse assessed as change in serum bilirubin levels at 40 mg/kg, ip administered thrice a week for 2 weeks measured 48 hrs after last dose; assay type: organism-based; set-up: dose 40 mg/kg, route intraperitoneal; conditions: in vivo; summary of the method: as §1
Mus musculus [6] = assay: Toxicity in Balb/C mouse assessed as change in serum glucose levels at 40 mg/kg, ip administered thrice a week for 2 weeks measured 48 hrs after last dose; assay type: organism-based; set-up: dose 40 mg/kg, route intraperitoneal; conditions: in vivo; summary of the method: as §1
Mus musculus [7] = assay: Toxicity in Balb/C mouse assessed as change in serum triglyceride levels at 40 mg/kg, ip administered thrice a week for 2 weeks measured 48 hrs after last dose; assay type: organism-based; set-up: dose 40 mg/kg, route intraperitoneal; conditions: in vivo; summary of the method: as §1
Mus musculus [8] = assay: Inhibition of PTEN expression in Balb/C mouse liver at 40 mg/kg, ip administered thrice a week for 2 weeks measured 48 hrs after last dose by Western blot analysis; assay type: functional, organism-based; set-up: dose 40 mg/kg
Summary of the method: (§2)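 Male Balb/c mice, 6–8 wk, n=4/group, dosed i.p. in PBS 3x/wk for 2 wk and killed 48 h after the last dose. Tissue was homogenized in RIPA buffer with protease inhibitors, and protein was measured by Lowry assay. Lysates were run on 10% PAGE and blotted to PVDF. Blots were probed with rabbit anti-PTEN (1:1000) and HRP anti-rabbit (1:2500), with ECL detection.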

Mus musculus [9] = assay: Inhibition of PTEN expression in Balb/C mouse kidney at 40 mg/kg, ip administered thrice a week for 2 weeks measured 48 hrs after last dose by Western blot analysis; assay type: functional, organism-based; set-up: dose 40 mg/kg; summary of the method: as §2

IC50 (BCL1): 1 µM
SMILES: COCCO[C@@H]1[C@H](OP(=O)(S)OC[C@H]2O[C@@H](n3cc(C)c(=O)[nH]c3=O)C[C@@H]2OP(=O)(S)OC[C@H]2O[C@@H](n3ccc(N)nc3=O)[C@H](OCCOC)[C@@H]2OP(=O)(S)OC[C@H]2O[C@@H](n3cnc4c(N)ncnc43)[C@H](OCCOC)[C@@H]2OP(=O)(S)OC[C@H]2O[C@@H](n3cnc4c(=O)[nH]c(N)nc43)[C@H](OCCOC)[C@@H]2OP(=O)(S)OC[C@H]2O[C@@H](n3ccc(N)nc3=O)[C@H](OCCOC)[C@@H]2OP(=O)(S)OC[C@H]2O[C@@H](n3cnc4c(N)ncnc43)[C@H](OCCOC)[C@@H]2OP(=O)(S)OC[C@H]2O[C@@H](n3ccc(N)nc3=O)[C@H](OCCOC)[C@@H]2OP(=O)(S)OC[C@H]2O[C@@H](n3cnc4c(N)ncnc43)[C@H](OCCOC)[C@@H]2OP(=O)(S)OC[C@H]2O[C@@H](n3cc(C)c(=O)[nH]c3=O)C[C@@H]2OP(=O)(S)OC[C@H]2O[C@@H](n3ccc(N)nc3=O)[C@H](OCCOC)[C@@H]2OP(=O)(S)OC[C@H]2O[C@@H](n3cc(C)c(=O)[nH]c3=O)C[C@@H]2OP(=O)(S)OC[C@H]2O[C@@H](n3cnc4c(N)ncnc43)[C@H](OCCOC)[C@@H]2OP(=O)(S)OC[C@H]2O[C@@H](n3ccc(N)nc3=O)[C@H](OCCOC)[C@@H]2OP(=O)(S)OC[C@H]2O[C@@H](n3cnc4c(N)ncnc43)[C@H](OCCOC)[C@@H]2OP(=O)(S)OC[C@H]2O[C@@H](n3cnc4c(N)ncnc43)[C@H](OCCOC)[C@@H]2OP(=O)(S)OC[C@H]2O[C@@H](n3cnc4c(=O)[nH]c(N)nc43)[C@H](OCCOC)[C@@H]2OP(=O)(S)OC[C@H]2O[C@@H](n3cnc4c(N)ncnc43)[C@H](OCCOC)[C@@H]2OP(=O)(S)OC[C@H]2O[C@@H](n3cnc4c(N)ncnc43)[C@H](OCCOC)[C@@H]2OP(=O)(S)OC[C@H]2O[C@@H](n3cnc4c(N)ncnc43)[C@H](OCCOC)[C@@H]2O)[C@@H](CO)O[C@H]1n1ccc(N)nc1=O (stereo not given in full)
Activity (Mus musculus [1]): Non-toxic | Activity (Mus musculus [2]): Non-toxic | Activity (Mus musculus [3]): Non-toxic | Activity (Mus musculus [4]): Non-toxic | Activity (Mus musculus [5]): Non-toxic | Activity (Mus musculus [6]): Non-toxic | Activity (Mus musculus [7]): Non-toxic | inhibition (Mus musculus [8]): inactive | inhibition (Mus musculus [9]): inactive
